Experimental data collected from several papers.
Target: Mitogen-activated protein kinase kinase kinase kinase 2 (MAP4K2, Homo sapiens, UniProt Q12851)
Residues used in one study (Q12851 1-820): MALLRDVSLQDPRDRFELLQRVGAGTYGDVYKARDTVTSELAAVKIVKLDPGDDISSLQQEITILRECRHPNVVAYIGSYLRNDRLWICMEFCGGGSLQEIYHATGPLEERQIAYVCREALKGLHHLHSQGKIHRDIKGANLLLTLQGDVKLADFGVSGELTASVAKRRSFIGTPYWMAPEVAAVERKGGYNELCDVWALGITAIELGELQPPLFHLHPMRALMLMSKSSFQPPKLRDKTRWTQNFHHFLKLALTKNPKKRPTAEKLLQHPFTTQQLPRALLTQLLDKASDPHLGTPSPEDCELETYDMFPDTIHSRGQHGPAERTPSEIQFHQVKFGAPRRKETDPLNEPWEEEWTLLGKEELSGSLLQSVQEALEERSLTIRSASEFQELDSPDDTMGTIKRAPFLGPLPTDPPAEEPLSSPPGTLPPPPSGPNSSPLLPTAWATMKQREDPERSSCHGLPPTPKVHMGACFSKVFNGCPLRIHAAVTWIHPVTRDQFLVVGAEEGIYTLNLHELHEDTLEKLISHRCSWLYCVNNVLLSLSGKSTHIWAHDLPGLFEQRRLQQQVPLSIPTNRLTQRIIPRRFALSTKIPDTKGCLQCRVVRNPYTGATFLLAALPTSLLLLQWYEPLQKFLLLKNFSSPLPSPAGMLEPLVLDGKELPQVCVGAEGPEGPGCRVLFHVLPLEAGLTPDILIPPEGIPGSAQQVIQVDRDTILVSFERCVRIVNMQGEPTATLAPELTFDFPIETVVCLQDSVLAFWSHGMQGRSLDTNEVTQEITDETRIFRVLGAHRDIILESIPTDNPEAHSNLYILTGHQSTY

Compound	observed	technique	concentration	remaining binding [%]
Cc1cnc(Nc2ccc(C(=O)N3CCC(N4CCCC4)CC3)cc2)nc1-c1cc2ccccc2s1	binding	competition with immobilised ligand	1 µM	41
O=C(Nc1c[nH]nc1C(=O)NC1CCNCC1)c1cc(F)cc(F)c1	binding	competition with immobilised ligand	1 µM	69
CN(C)c1ncnc(-c2ccc3nc(Nc4cc(CN5CCN(C(=O)CC(F)(F)F)CC5)ccn4)[nH]c3c2)c1Cl	cell-free assay	competition with immobilised ligand	1 µM	69
C[C@H]1CCN(c2nccc(-c3cnn4ncccc34)n2)C1	binding		1 µM	71
CO[C@H]1CC[C@H](CNc2ccc(S(=O)(=O)NC(=O)c3ccc(N4CCN(CC5=C(c6ccc(Cl)cc6)CC(C)(C)CC5)CC4)cc3Oc3cnc4[nH]ccc4c3)cc2[N+](=O)[O-])CC1	cell-free assay	competition with immobilised ligand	1 µM	83
CN(CCCC(F)(F)F)c1nccc(-c2cnn3ncccc23)n1	binding		1 µM	100
O=C(NCc1ncc(C(F)(F)F)cc1Cl)c1ccc2c(c1)C1(CCS(=O)(=O)CC1)[C@@H](C1CC1)N2S(=O)(=O)c1ccc(F)cc1	cell-free assay	competition with immobilised ligand	1 µM	91
CCN1CCN(Cc2ccc(C(=O)Nc3ccc(C)c(Oc4ccc5c(c4)CC(=O)N5)c3)cc2C(F)(F)F)CC1	binding	competition with immobilised ligand	1 µM	100
N[C@@H]1CCN(c2nccc(-c3cnn4ncccc34)n2)C1	binding		1 µM	100
O=C(NC[C@@H]1[C@H]2CN(C(=O)OCc3cc(C(F)(F)F)cc(C(F)(F)F)c3)C[C@@H]12)c1ccc2[nH]nnc2c1	cell-free assay	competition with immobilised ligand	1 µM	92
O=C(NCCCN1CCOCC1)c1ccc(Nc2ncc(Cl)c(-c3ccc(Cl)s3)n2)cc1	binding	competition with immobilised ligand	1 µM	31
CNC(=O)[C@@H]1CC[C@@H](n2c(-c3ccc4cnccc4c3)nc3ccc(C(=O)NCc4cccc(C(N)=O)c4)cc32)C1	binding	competition with immobilised ligand	1 µM	100
C=CC(=O)N1CCC(C(=O)NCC(=O)N2CCN(c3nc(-c4cnc(N)nc4C(F)F)nc(N4CCOCC4)n3)CC2)CC1	binding	competition with immobilised ligand	1 µM	100
CN(c1nccc(-c2cnn3ncccc23)n1)C1CC1	binding		1 µM	100
O=C(c1ccc(Nc2nccc(-c3cc4ccccc4s3)n2)cc1)N1CCC(N2CCCC2)CC1	binding	competition with immobilised ligand	1 µM	52
COc1cnc(Nc2cccc(S(N)(=O)=O)c2)nc1N1CCN(c2ccccc2)C(=O)C1	binding	competition with immobilised ligand	1 µM	95
Cc1c[nH]c2nccc(Oc3c(F)cc(Nc4cc(Cl)nc(N)n4)cc3F)c12	cell-free assay	competition with immobilised ligand	0.1 µM	69
c1cncc(-c2cccc(Nc3nccc(NC4CCCCC4)n3)c2)c1	binding	competition with immobilised ligand	10 µM	67
c1cnn2ncc(-c3ccnc(N4CCC45COC5)n3)c2c1	binding		1 µM	70
C[C@@H](c1ccc(-n2cnc3c(N)ncnc32)cc1)N1CCc2nn(C)c(Cc3ccccc3)c2C1=O	binding	competition with immobilised ligand	0.1 µM	100
Cc1cnn2ncc(-c3ccnc(N(C)C)n3)c2c1	binding		1 µM	99
CNCc1ccccc1-c1csc([C@H](C)Nc2nc(C)nc3cc(OC)c(OC)cc23)c1	cell-free assay	competition with immobilised ligand	1 µM	97
